CHO parental Ca – counter-screen for OX1R antagonists: effect in parental CHO cells | AID 463079 | 330,000 compounds, 0.63% hits | inhibition, % at 5.6 µM | parental CHO-K1, ATP-induced calcium, Fluo-8 fluorescence;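 active means inhibition above that plate's mean sample inhibition plus 3 SD, cut at about 26% in these data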;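 further: 0% = ATP-challenged DMSO wells and 100% = DMSO wells without ATP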
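Measured by: calcium-sensitive Fluo-8 fluorescence / Test system: CHO parental line / Controls: ATP-challenged DMSO wells low, unchallenged DMSO wells high / Measure: % inhibition / Compound: single nominal dose of 5.6 µM per compound / Replicates: single well per compound, no replicates / Reagent: ATP as calcium-mobilizing challenge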
GalR3 antagonist – antagonists of human GalR3 | O60755 | HEK293 GalR3-CNG cAMP membrane potential fluorescence; galR3 body fused to GalR1 C-terminus | inhibition, % at 3 µM | 360,000 compounds, 0.44% hits;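 active means inhibition above the screen-wide average plus 3 SD, cut at about 13% in these data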;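 further: forskolin and galanin both at EC90 stimulate the cells; cAMP rise reported by CNG channel membrane potential dye signal; 0% = forskolin plus galanin with DMSO and 100% = forskolin alone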
Target sequence (O60755 1-299 limits assumed): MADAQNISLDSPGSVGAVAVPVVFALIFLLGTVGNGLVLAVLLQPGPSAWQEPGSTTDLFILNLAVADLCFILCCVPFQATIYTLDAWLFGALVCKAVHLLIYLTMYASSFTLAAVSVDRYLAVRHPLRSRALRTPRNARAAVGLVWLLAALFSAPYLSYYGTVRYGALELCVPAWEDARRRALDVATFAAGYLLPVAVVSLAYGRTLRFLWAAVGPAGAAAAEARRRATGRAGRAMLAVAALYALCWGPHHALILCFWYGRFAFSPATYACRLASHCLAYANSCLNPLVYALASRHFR
TAAR1 antagonist – human TAAR1 antagonism; Q96RJ0; CHO RD-HGA16 TAAR1, Fluo-8 calcium fluorescence, antagonist; inhibition, % at 3 µM; 360,000 compounds, 1.5% hits; AID 624466;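 active means inhibition above a per-plate cutoff, the mean inhibition of test compounds on that plate plus 3 SD, cut at about 49% in these data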;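 further: 0% = DMSO plus EC80 beta-PEA response and 100% = DMSO alone without agonist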
Target sequence (Q96RJ0 whole entry, looked up): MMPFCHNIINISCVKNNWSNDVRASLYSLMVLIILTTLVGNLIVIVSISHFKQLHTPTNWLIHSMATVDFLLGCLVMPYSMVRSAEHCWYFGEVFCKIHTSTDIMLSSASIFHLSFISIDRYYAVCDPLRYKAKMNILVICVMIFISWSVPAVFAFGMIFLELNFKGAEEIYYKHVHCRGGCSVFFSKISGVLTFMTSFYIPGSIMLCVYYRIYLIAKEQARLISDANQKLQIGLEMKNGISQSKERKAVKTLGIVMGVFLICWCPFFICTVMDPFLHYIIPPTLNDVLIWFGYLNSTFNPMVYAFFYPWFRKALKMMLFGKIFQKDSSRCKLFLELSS
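Test system – hTAAR1-expressing CHO RD-HGA16 cells, Gα16-coupled · Reagent – β-PEA at EC80 concentration, post-compound challenge · Compound dosing – 3 µM, single point · Timing – 140 s kinetic read after compound, 140 s after agonist · Detection – Fluo-8 intracellular calcium dye fluorescence, real-time kinetic reads · Control set – DMSO and EC80 PEA controls · Repeats – n of 1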
OX1R antag-1 – blocks the human orexin 1 receptor; O43613; CHO/OX1R cells, Fluo-8 calcium fluorescence, orexin A; AID 434989; inhibition, % at 5 µM; 330,000 compounds, 0.43% hits;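 active means inhibition above its plate's threshold, mean inhibition of all tested compounds on the plate plus 3 SD, cut at about 37% in these data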;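 further: 0% = orexin A challenge wells and 100% = SB-334867-A antagonist wells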
OX1R antag-2 – OX1R (human) antagonism; O43613; OX1R-expressing cells, FRET antagonist read-out; inhibition, % at 6.6 µM; 330,000 compounds, 1.8% hits; in the data active means inhibition mostly above about 38%, no sharp cut-off; inactive means mostly below about 40%;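 further: 0% = agonist challenge alone and 100% = reference antagonist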
TAAR1 agonist – agonists of human TAAR1. Q96RJ0. CHO RD-HGA16 TAAR1, Fluo-8 calcium fluorescence; vehicle wells 0%, saturating PEA agonist 100%. activation, % at 3 µM. 360,000 compounds, 0.99% hits;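 active means activation above the mean activation of all test compounds in the run plus 3 SD, cut at about 38% in these data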
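System: CHO RD-HGA16 cells carrying human TAAR1 plus Gα16; Incubation: 17-24 h seeding, 75 min 37 °C dye, 30 min RT; Measured by: Fluo-8 fluorescence, 5 s baseline then 140 s kinetic read; Control set: DMSO and PEA EC100; Replication: single well for each compound.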
Active calls of the source: *; x = not tested or not shown. In the library only some 4.2% were active in any assay of this set; here they are far more common.

SMILES	CHO parental Ca	GalR3 antagonist	TAAR1 antagonist	OX1R antag-1	OX1R antag-2	TAAR1 agonist
CCOC(=O)C(Sc1nnc2c3ccccc3n(CC)c2n1)C(=O)OCC	-20	0	1	-41	23	16
Fc1ccc(-c2cnn3c(-c4cccs4)ccnc23)cc1	x	-2	-11	x	x	8
C/C(=N/NS(=O)(=O)c1ccc(C)cc1)c1c(O)c2ccccc2oc1=O	-10	-5	-26	-21	5	5
O=C(Nc1ccc(-c2ccccc2)cc1)c1ccccc1	-17	-10	4	-13	-5	3
COC(=O)CSc1nc(-c2ccccc2)nc2ccccc12	-19	-2	24	-10	74*	6
O=C(Nc1ccc(Cl)cc1)N1CCC(c2nc(-c3cccs3)no2)CC1	-20	-9	22	-16	18	8
Cc1ccc(-c2cc(C(=O)Nc3cc(C)ccc3O)no2)cc1	-2	-9	4	-1	1	1
Oc1ccc(Cl)cc1CNCc1ccc(F)c(F)c1	-10	-3	5	1	0	43*
Cc1ccc(S(=O)(=O)N2CCN(C(=O)COC(=O)CCOc3cc(C)ccc3C)CC2)cc1	58*	-7	36	1	22	8
CCOC(=O)c1c(NC(=O)COC(=O)c2nc(Cl)ccc2Cl)sc(C(=O)N(C)C)c1C	-20	-2	51*	-20	10	12
Fc1ccc(NCc2nnc(SCc3nnc(-c4ccccc4)o3)n2Cc2ccccc2)cc1	51*	1	12	73*	51	11
CC(C)(C)c1ccc(OCC(=O)N(c2ccccn2)C2CCCCC2)cc1	52*	-3	-7	-17	15	0
CCCn1c(=O)[nH]c(=O)c2c1nc(-c1cc([N+](=O)[O-])ccc1Cl)n2CCOC	-21	-4	-24	-24	41*	7
CC(C)CC1C(=O)N(Cc2cn(CCC3OCCO3)nn2)CCS(=O)(=O)N1Cc1ccc(-c2ccc(F)cc2)cc1 (stereo unspecified)	x	-3	54*	x	x	9
COc1cc(/C=N/NC(=O)NC23CC4CC(CC(C4)C2)C3)ccc1OCC(N)=O	2	-5	58*	-22	0	28
O=C(/C=C/Sc1ccccc1)c1ccccc1	-28	-2	6	-28	1	8
COc1c(C)cc(C(=O)C2CCCN(C(=O)c3ccc4[nH]ccc4c3)C2)cc1C (stereo unspecified)	-19	-2	-60	-11	75*	-1
COc1cc2ncnc(NCCc3ccccc3)c2cc1OC	-7	0	27	-7	18	7
Cc1cc2cc(CN(Cc3nnnn3C3CCCCC3)CC3CCCO3)c(=O)[nH]c2cc1C (stereo unspecified)	-13	2	7	-11	-3	3
N#Cc1ccccc1NC(=O)Nc1cccc(Cl)c1	-12	-2	3	-16	35	22
CC(=O)c1sc(N/N=C\c2ccc(N(C)C)cc2)nc1C	-16	-5	-1	-9	58*	1
O=[N+]([O-])c1cc([N+](=O)[O-])c2nonc2c1Nc1ccc(O)cc1	1	-4	-9	6	76*	-1
FC(F)C(F)(F)C(F)(F)C(F)(F)c1cc(-c2ccccc2)n[nH]1	87*	-9	27	53*	42*	20
COc1ccc(OC)c(/C=C/c2ccc3cccc(O)c3n2)c1	17	-9	1	-12	6	-2
O=C(Nc1cc([N+](=O)[O-])ccc1N1CCCC1)c1ccco1	-7	5	-6	-13	65*	-1
SMILES	CHO parental Ca	GalR3 antagonist	TAAR1 antagonist	OX1R antag-1	OX1R antag-2	TAAR1 agonist
Cc1ccc(-c2cc(-c3ccccc3)nc(N/N=C/c3cccnc3)n2)cc1	-13	-6	36	-10	5	7
COc1cccc(Cn2nnc(C(=O)Nc3cc(Cl)ccc3OC)c2N)c1	30*	-2	2	13	42*	1
O=[N+]([O-])c1ccc2cn[nH]c2c1	-1	x	-3	-9	49*	1
Cn1cc([N+](=O)[O-])c(C(=O)NNC(=O)c2ccc([N+](=O)[O-])cc2Cl)n1	4	-5	14	-13	44*	-1
COc1ccc(Cn2c(=N)c(C(=O)NCC3CCCO3)cc3c(=O)n4ccccc4nc32)cc1 (stereo unspecified)	-20	-7	-8	-39	61*	0
CCNc1nc(Oc2ccc(C(=O)OC)cc2)nc(N(C)C)n1	-16	-3	-20	0	18	6
CCOC(=O)C1=C(c2ccccc2)NC(=O)NC1c1ccc(OC)cc1 (stereo unspecified)	-30	-3	-16	-26	28	3
C=CCN1C(=O)c2ccc(C(=O)N(C)CC(=O)Nc3ccc(OCC)c(OCC)c3)cc2C1=O	39*	-1	-19	-5	27	1
Cc1ccc(NS(=O)(=O)c2cccs2)c(C)c1	-4	-8	-21	2	7	-4
CCOCCCn1c(=NC(C)=O)c(C(=O)OCC)cc2c(=O)n3ccccc3nc21	-2	-7	-1	-7	59*	1
COc1ccc(N=C2C(=O)N3CCCc4cccc2c43)cc1	-11	2	-26	-15	66*	6
CCN(CC(=O)Nc1c(Cl)cccc1Cl)C(=O)C1CCN(c2ncnc3sc(C)c(C)c23)CC1	x	-4	3	x	x	5
COc1cccc(C(=O)NNc2c3ccccc3nc3ccccc23)c1	-7	-4	43	-2	42*	9
CSc1ccccc1NC(=O)CN(C)C(=O)CCc1c[nH]c2ccccc12	-11	0	-1	-16	14	1
Fc1ccc(-c2nnc(CSc3nnc4ccccn34)o2)cc1	13	-6	4	0	23	0
Cc1ccc2[nH]c(=O)c(-c3noc(C(C)C)n3)cc2c1	-4	3	12	-15	13	0
COc1ccccc1C(=O)Nc1ccc(Cc2ccncc2)cc1	-10	-4	18	-23	15	3
N#C/C(=C\c1ccc(N2CCCCC2)o1)C(N)=O	-4	0	13	1	42*	23
COc1ccc(-c2ccc(C(=O)Nc3cccc(C(C)=O)c3)c3occc23)c(C)c1	x	-1	40	x	x	0
CCc1ccc(O)c(CNCCNCc2cc(CC)ccc2O)c1	-2	-9	24	-6	4	42*
